# Source: PMC7909006 (Clinical cancer research : an official journal of the …, 2020)
# How the values were obtained:
# [1] = Plasma pharmacokinetics, noncompartmental analysis; type: in vivo, human
# In short: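 Oral dosing once daily, BSA-based at 400, 600 or 800 mg/m2, rolling-six escalation. Peripheral blood sampled on C1 day 1 before dosing and at 0.5–24 h after, on day 15 before dosing and at 1–6 h after, and before dosing on day 16. Plasma assayed by validated LC-MS/MS (LLOQ 10 nmol/L). Cmax, Tmax, AUC and CL/F derived by noncompartmental analysis.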
# PBMC = assay: Flow cytometric analysis of PBMC and lymphocyte subset analysis; type: in vivo, human
# [2] = adults; cited from earlier work
# [3] = non-human primate model, nontumor setting; cited from earlier work
# [4] = test system: recurrent or refractory acute leukemias or solid tumors including NF1 PN; assay: Tumor response; type: in vivo, human
# In short: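 Tumors assessed at baseline (within 14 days before start), then after every even 28-day cycle with the same imaging modality. Criteria were RECIST v1.1 for solid tumors, WHO for brain tumors, and volumetric MRI for NF1 plexiform neurofibromas (baseline, every 4th cycle in year 1, then every 6 cycles). Leukemia was followed by blood and marrow each cycle. Treatment lasted up to two years.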
# [5] = test system: serum cytokines (IL-10, IL-12p70, IL-6, MCP-1, M-CSF); assay: Pharmacodynamics: serum cytokine analysis, fold change from Day 1; type: in vivo, human
# [6] = recurrent glioblastoma patients, plasma taken at time of surgery; cited from earlier work
# [7] = patient 2, Osteosarcoma, dose level 1
# [8] = patient 3, Ewing Sarcoma, dose level 1
# [9] = patient 4, NF1 plexiform neurofibroma, dose level 1
# [10] = patient 5, NF1 plexiform neurofibroma, dose level 2
# [11] = patient 6, NF1 plexiform neurofibroma, dose level 2
# [12] = patient 7, Central Nervous System PNET, dose level 2
# [13] = patient 8, Primary brain tumor, dose level 2
# [14] = patient 9, NF1 malignant peripheral nerve sheath tumor, dose level 3
# [15] = patient 10, Osteosarcoma, dose level 3
# [16] = patient 11, Osteosarcoma, dose level 3
# [17] = patient 12, Embryonal rhabdomyosarcoma, dose level 3
# [18] = patient 13, Acute myeloid leukemia, dose level 3
# [19] = patient 14, Spindle cell carcinoma, dose level 3
# [20] = patient 15, Aneurysmal fibrous histiocytoma, dose level 3
# [21] = patient 16, Glioblastoma, dose level 3
compound,measurement,setting,value
FC(F)(F)c1ccc(CNc2ccc(Cc3c[nH]c4ncc(Cl)cc34)cn2)cn1 [Pexidartinib],Cmax dependence on dose,[1]; DL1 to DL3,rose with increasing dose
same,"Accumulation ratio, median","[1]; day 15 vs day 1, DL3 (n=3)",1.22
same,Clearance from concentration x time curves,[1]; first day of dosing,slow clearance
same,PK dose linearity,[1]; over three DLs,linear
same,"Change in CD14dimCD16+ nonclassical, pro-inflammatory monocytes",PBMC; C1,No significant changes
same,"CD11b+ cells in PBMC, median fold change (95% CI)","PBMC; C1 days 6–8, flow cytometry","0.47 (0.21, 1.31)"
same,Change in peripheral blood lymphocyte subset analysis,PBMC; during C1,no notable changes
same,Median terminal half-life,[2],16.8 h
same,Drug levels in the cerebral spinal fluid,[3],low but detectable levels
same,"Sustained partial response, RECIST decrease in longest diameter of target lesion","[4]; 1 patient with peritoneal mesothelioma, 400 mg/m^2/day DL",67%
same,"Stable disease, number of patients",[4]; 16 patients enrolled,three
same,Median number of treatment cycles received,"[4]; 16 patients, 1 C = 28 days",1 C
same,Duration of stable disease prior to disease progression,"[4]; one patient with metastatic, rapidly progressive osteosarcoma, 1 C = 28 days",4 C
same,Reason Off Treatment,"[4]; patient 1, Peritoneal mesothelioma, dose level 1",Remains on Study
same,Reason Off Treatment,[4]; [7],Progressive Disease
same,Time-point Off Treatment,[4]; [7],Cycle 1 Day 23
same,Reason Off Treatment,[4]; [8],Progressive Disease
same,Time-point Off Treatment,[4]; [8],Cycle 1 Day 28
same,Reason Off Treatment,[4]; [9],Best Interest of Patient
same,Time-point Off Treatment,[4]; [9],After Cycle 4
same,Reason Off Treatment,[4]; [10],Withdrawal of Consent
same,Time-point Off Treatment,[4]; [10],After Cycle 1 (took 23 doses)
same,Reason Off Treatment,[4]; [11],Best Interest of Patient
same,Time-point Off Treatment,[4]; [11],After Cycle 6
same,Reason Off Treatment,[4]; [12],Progressive Disease
same,Time-point Off Treatment,[4]; [12],After Cycle 1
same,Reason Off Treatment,[4]; [13],Progressive Disease
same,Time-point Off Treatment,[4]; [13],After Cycle 1
same,Reason Off Treatment,[4]; [14],Progressive Disease
same,Time-point Off Treatment,[4]; [14],Cycle 2 Day 28
same,Reason Off Treatment,[4]; [15],Progressive Disease
same,Time-point Off Treatment,[4]; [15],Cycle 4 Day 6
same,Reason Off Treatment,[4]; [16],Progressive Disease
same,Time-point Off Treatment,[4]; [16],Cycle 3 Day 1
same,Reason Off Treatment,[4]; [17],Progressive Disease
same,Time-point Off Treatment,[4]; [17],Cycle 1 Day 12
same,Reason Off Treatment,[4]; [18],Progressive Disease
same,Time-point Off Treatment,[4]; [18],Cycle 1 Day 15
same,Reason Off Treatment,[4]; [19],Progressive Disease
same,Time-point Off Treatment,[4]; [19],Cycle 1 Day 23
same,Reason Off Treatment,[4]; [20],Progressive Disease
same,Time-point Off Treatment,[4]; [20],Cycle 3 Day 16
same,Reason Off Treatment,[4]; [21],Progressive Disease
same,Time-point Off Treatment,[4]; [21],Cycle 2 Day 5
same,"IL-6 serum, Med. Fold Change (95% CI) from Day 1","[5]; 14–15 Days from C1, N=12","0.91 (0.78, 1.34)"
same,"IL-10 serum, Med. Fold Change (95% CI) from Day 1","[5]; 14–15 Days from C1, N=12","1.25 (1.11, 1.44)"
same,"IL-12p70 serum, Med. Fold Change (95% CI) from Day 1","[5]; 14–15 Days from C1, N=12","0.92 (0.80, 1.25)"
same,"M-CSF serum, Med. Fold Change (95% CI) from Day 1","[5]; 14–15 Days from C1, N=12","3.70 (2.31, 5.24)"
same,"MCP-1 serum, Med. Fold Change (95% CI) from Day 1","[5]; 14–15 Days from C1, N=12","1.28 (1.01, 1.56)"
same,"IL-6 serum, Med. Fold Change (95% CI) from Day 1","[5]; 27–29 Days from C1, N=8","0.98 (0.64, 2.39)"
same,"IL-10 serum, Med. Fold Change (95% CI) from Day 1","[5]; 27–29 Days from C1, N=8","1.22 (0.81, 1.30)"
same,"IL-12p70 serum, Med. Fold Change (95% CI) from Day 1","[5]; 27–29 Days from C1, N=8","0.86 (0.66, 1.05)"
same,"M-CSF serum, Med. Fold Change (95% CI) from Day 1","[5]; 27–29 Days from C1, N=8","4.52 (2.40, 13.3)"
same,"MCP-1 serum, Med. Fold Change (95% CI) from Day 1","[5]; 27–29 Days from C1, N=8","1.27 (1.11, 1.54)"
same,"Target inhibition (CSF1 levels elevated, AMC levels decreased)","[5]; 400, 600, 800 mg/m^2 DLs",seen at all DLs
same,Median ratio of tumor/plasma concentrations,[6],70%
